Published values of several laboratories.
Compare with care: the assays were run in different laboratories.
CDC7: Cell division cycle 7-related protein kinase (CDC7, Homo sapiens, UniProt O00311)
AMY2: Pancreatic alpha-amylase (AMY2, Sus scrofa, UniProt P00690)
RORC: Nuclear receptor ROR-gamma (RORC, Homo sapiens, UniProt P51449)
Maoa: Amine oxidase [flavin-containing] A (Maoa, Rattus norvegicus, UniProt P21396)
SIRT2: NAD-dependent protein deacetylase sirtuin-2 (SIRT2, Homo sapiens, UniProt Q8IXJ6)
SLC22A8: Organic anion transporter 3 (SLC22A8, Homo sapiens, UniProt Q8TCC7)

SMILES	target	test	setting	IC50
CC(C)[C@H](N)c1nc2cc(-c3ccnnc3)sc2c(=O)[nH]1	CDC7	enzyme activity, inhibitor	–	3930 nM
O=C1Nc2ccc(Cl)cc2/C1=N/NS(=O)(=O)c1ccc(Br)cc1	AMY2	enzyme activity, inhibitor	–	12800 nM
CC1CN(S(=O)(=O)c2cccc(C(F)(F)F)c2)c2cc(OCc3c(F)cccc3Cl)ccc21 (stereo not drawn)	RORC	ligand displacement, radioligand	–	180 nM
CC(=NN=C1CS(=O)(=O)N(C)c2ccccc21)c1ccc(C)s1	Maoa	enzyme activity, inhibitor, fluorescence	–	1270 nM
CCCCCCCCCCCCNC(=O)NCCCC[C@H](NS(C)(=O)=O)C(=O)N[C@H](C)C(=O)N[C@@H](CCCNC(=N)N)C(N)=O	SIRT2	enzyme activity, inhibitor	–	750 nM
O=C(O)CSc1nnc(Br)n1-c1ccc(C2CC2)c2ccccc12	SLC22A8	transporter uptake, inhibitor, radiometric	1 h, oocytes	3500 nM
c1cnc(OC2CCNCC2)c(-c2nc(Cc3cccc4ncccc34)no2)c1	Glycylpeptide N-tetradecanoyltransferase (Plasmodium falciparum, UniProt Q9U419)	enzyme activity, inhibitor, fluorescence	–	3.5 nM
O=c1oc(Cl)c(Cl)c2ccccc12	Rhomboid protease GlpG (glpG, Escherichia coli, UniProt P09391)	enzyme activity, inhibitor	–	11000 nM
CC(Oc1ccc2c(c1)N(S(=O)(=O)c1cccc(C(F)(F)F)c1)CC2)c1c(F)cccc1Cl (stereo not drawn)	RORC	ligand displacement, radioligand	–	350 nM
O=C1NCCC12CCN(c1c(Cl)cncc1-c1ccc3cccnc3c1)CC2	Cyclin-dependent kinase 19, with cyclin C (CDK19, Homo sapiens, UniProt Q9BWU1)	ligand displacement	–	72 nM
CC(C)C[C@H](NC(=O)[C@H](Cc1ccccc1)NC(=O)[C@@H](N)Cc1ccc(O)cc1)C(=O)N[C@@H](Cc1ccccc1)C(=O)N[C@@H](CCCNC(=N)N)C(=O)N1CCC[C@H]1C(=O)N[C@@H](CCCNC(=N)N)C(=O)N[C@@H](CC(N)=O)C(N)=O	Neuromedin-U receptor 1 (Mus musculus, UniProt O55040)	ligand displacement, radioligand	–	0.38 nM
O=S(=O)(c1cccc(Cl)c1)N1CCc2ccc(OCc3c(F)cccc3Cl)cc21	RORC	ligand displacement, radioligand	–	370 nM
CCCCCCCC/C=C\CCCCCCCC(=O)Oc1ccc2ccc(=O)oc2c1	DNA polymerase I, thermostable (polA, Thermus aquaticus, UniProt P19821)	enzyme activity, inhibitor	–	> 200000 nM
CCCCCCCCCCCCCC(=O)NCCCC[C@H](NS(C)(=O)=O)C(=O)N[C@H](C)C(=O)N[C@@H](CCCNC(=N)N)C(N)=O	SIRT2	enzyme activity, inhibitor	–	740 nM
O=S(=O)(c1cc(Cl)cc(Cl)c1)N1CCc2ccc(OCc3c(F)cccc3Cl)cc21	RORC	ligand displacement, radioligand	–	340 nM
OC[C@@H]1[C@@H](O)[C@H](O)[C@@H](O)[C@@H]2O[C@H]12	Beta-glucosidase (GBA2, Homo sapiens, UniProt Q9HCG7)	enzyme activity, inhibitor	pH 6, lysate	1160 nM
C=C(NC(=O)[C@H](CCCCNC(=S)CCCCCCCCCCCCC)NS(C)(=O)=O)C(=O)N[C@@H](CCCNC(=N)N)C(N)=O	SIRT2	enzyme activity, inhibitor	–	30 nM
Cc1cnc(-c2ccc(-c3ccc(NC(=O)Nc4c(F)cc(F)cc4F)cc3F)c3c2C(=O)NC3)[nH]1	Myosin-IIIb (MYO3B, Homo sapiens, UniProt Q8WXR4)	enzyme activity, inhibitor	–	4.2 nM

SMILES	target	test	setting	IC50
COc1ccc(Cl)cc1COc1ccc2c(c1)N(S(=O)(=O)c1cccc(C(F)(F)F)c1)CC2	RORC	ligand displacement, radioligand	–	170 nM
O=C(O)CCc1nc(-c2ccccc2)c(-c2ccccc2)o1	SLC22A8	transporter uptake, inhibitor	–	870 nM
CNC(=O)c1cc2c(Oc3ccc(NC(=O)C4(C(=O)Nc5ccc(F)cc5)CC4)cc3)ccnc2cc1OC	Tyrosine-protein kinase FRK (FRK, Homo sapiens, UniProt P42685)	enzyme activity, inhibitor, radiometric	–	13 nM
COc1cc(C=CC(=O)CC(c2ccc(N(C)C)cc2)n2ccnc2)ccc1O (stereo not drawn)	AMY2	enzyme activity, inhibitor, absorbance	–	10400 nM
CCn1ncc2c1-c1cnc(N)c(c1)O[C@H](C)c1cc(F)ccc1-c1nn(C)nc1C2	Tyrosine-protein kinase Fes/Fps (FES, Homo sapiens, UniProt P07332)	enzyme activity, inhibitor, radiometric	–	258 nM
Cc1ccc2cc(C=NN=C3CS(=O)(=O)N(C)c4ccccc43)c(Cl)nc2c1	Maoa	enzyme activity, inhibitor, fluorescence	–	1820 nM
CN1CCN(c2ccnc(C(=O)N3CCC[C@H](C(=O)Nc4cccc(-c5ccc(C(N)=O)cc5)c4)C3)c2)CC1	Histone lysine demethylase PHF8, PHD (PHF8, Homo sapiens, UniProt Q9UPP1)	cell-free assay, inhibitor, TR-FRET	–	> 100000 nM
Cc1cccc(C)c1COc1ccc2c(c1)N(S(=O)(=O)c1cccc(C(F)(F)F)c1)CC2	RORC	ligand displacement, radioligand	–	230 nM
CC(C)[C@H]1CC[C@H](C(=O)N[C@H](Cc2ccccc2)C(=O)O)CC1	SLC22A8	transporter uptake, inhibitor	–	860 nM
O=C(O)c1ccnc2c(O)cccc12	Lysine-specific demethylase 4D (KDM4D, Homo sapiens, UniProt Q6B0I6)	enzyme activity, inhibitor, AlphaScreen	–	7300 nM
CC(C)[C@H](N)c1nc2cc(-c3ccnc(Cl)c3)sc2c(=O)[nH]1	CDC7	enzyme activity, inhibitor	–	2200 nM
CCNC(=O)[C@H](CCCNC(=N)CCl)NC(=O)c1ccccc1	Protein-arginine deiminase type-3 (PADI3, Homo sapiens, UniProt Q9ULW8)	enzyme activity, inhibitor	–	26000 nM
COc1cccc(S(=O)(=O)N2CCc3ccc(OCc4c(F)cccc4Cl)cc32)c1	RORC	ligand displacement, radioligand	–	250 nM
CCCCCCCCCCCCNC(=S)NCCCC[C@H](NC(C)=O)C(=O)N[C@@H](C)C(=O)N[C@@H](CCCNC(=N)N)C(N)=O	SIRT2	enzyme activity, inhibitor	–	50 nM
O=c1oc2c(O)c(O)cc3c(=O)oc4c(O)c(O)cc1c4c23	Genome polyprotein, protease (Hepatitis C virus genotype 1b, UniProt Q9WMX2)	enzyme activity, inhibitor, fluorescence	–	~1000 nM
O=S(=O)(c1cccc(C(F)(F)F)c1)N1CCc2ccc(OCc3c(Cl)cncc3C(F)(F)F)cc21	RORC	ligand displacement, radioligand	–	190 nM
CCCCCCCCCCCCNC(=S)NCCCC[C@H](NC(=O)OCc1ccccc1)C(=O)N[C@@H](C)C(=O)N[C@@H](CCCNC(=N)N)C(N)=O	SIRT2	enzyme activity, inhibitor	–	140 nM
O=C1Nc2ccccc2/C1=N/NS(=O)(=O)c1ccc(Cl)cc1	AMY2	enzyme activity, inhibitor	–	3700 nM
